In general, inhibition refers to the relative decrease from the control value, in per cent. Usually IC50 stands for the concentration that gives 50% inhibition. By EC50 is commonly meant the concentration at which the effect is half-maximal.

The test system of test [1] is Mus musculus. Briefly: Reduction of serum triglyceride level in cholesterol-fed C57BL/6 mouse at 100 mg/kg, po after 10 days. The test is classed as functional. Details: scale not given: the % may be the effect or the level left. Summed up: (§1)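 Male C57BL/6 mice, 8–12 weeks old, were randomized into five groups of nine. Control mice had ground chow; the other groups had chow with 2% cholesterol. Compound (50 or 100 mg/kg) or reference (100 mg/kg) was suspended in 0.5% CMC-Na and given by oral gavage; control and vehicle mice got 0.5% CMC-Na. Serum and hepatic triglyceride and total cholesterol were measured.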

For test [2], the system named is Mus musculus. Briefly: Reduction of hepatic cholesterol level in cholesterol-fed C57BL/6 mouse at 100 mg/kg, po after 10 days. The arrangement: scale not given: the % may be the effect or the level left. The test is classed as functional. Summed up: as §1
A further test deals with BL21. Briefly: (§2) Antagonist activity at GST-tagged human recombinant FXRalphaLBD expressed in Escherichia coli BL21 cells assessed as inhibition of CDCA-induced SRC-1 co-activator association by HTRF assay. The test is classed as functional. An outline of the steps:
(§3)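 HTRF coactivator recruitment: 10 nM GST-human FXRαLBD (residues 238–473, E. coli BL21(DE3)), 0.83 nM anti-GST-Eu cryptate, 100 nM biotin-SRC1 peptide, 41.75 nM SA/XL665. Buffer was 50 mM Hepes pH 7.0, 125 mM KF, 0.125% CHAPS, 0.05% dry milk. Compound alone or with CDCA, 30 min at room temperature. Signal was 1000×(668/620 nm). Primary screen at 40 μM; IC50 as mean ± SE, three experiments.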
On the technique in general: Time-resolved FRET reads energy transfer from a long-lived donor to a nearby acceptor.

The nature of test [3]: as §2. The test is classed as functional. An outline of the steps: as §3
In test [4] the test system is HEK-293T. Briefly: Antagonist activity at FXRalpha/RXRalpha expressed in HEK293T cells co-expressing GAL4 DBD assessed as inhibition of CDCA-induced transactivation at 50 uM after 18 hrs by luciferase reporter gene assay. The test is classed as functional, cell-based. The following applies: Homo sapiens. Summed up: (§4)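 FXR transactivation in HEK293T cells transiently transfected with pcDNA3.1-FXRα, pcDNA3.1-RXRα, pGL3-FXRE-Luc and pRL-SV40 Renilla vector. Medium was replaced 6 h after transfection with medium holding compound at varied concentrations, with or without 20 μM CDCA, for 18 h. Read-out was dual-luciferase. Three independent experiments.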

In test [5] the test system is Mus musculus. Description: Reduction of hepatic triglyceride level in cholesterol-fed C57BL/6 mouse at 100 mg/kg, po after 10 days. The test is classed as functional. The arrangement: scale not given: the % may be the effect or the level left. An outline of the steps: as §1
Test [6] in a line: Agonist activity at GST tagged human recombinant FXRalphaLBD expressed in Escherichia coli BL21 cells assessed as SRC-1 co-activator association at 40 uM after 30 mins by HTRF assay. The test is classed as functional. Summed up:
as §3

Test [7] is described as follows: Antagonist activity at GST-tagged human recombinant FXRalphaLBD expressed in Escherichia coli BL21 cells assessed as inhibition of CDCA-induced SRC-1 co-activator association at 40 uM by HTRF assay. The test is classed as functional. An outline of the steps: as §3
Test [8] concerns HEK-293T. Description: Agonist activity at FXRalpha/RXRalpha expressed in HEK293T cells co-expressing GAL4 DBD after 18 hrs by luciferase based transactivation assay. The test is classed as functional, cell-based. The settings on record: Homo sapiens. An outline of the steps:
as §4

The nature of test [9]: Agonist activity at GST tagged human recombinant FXRalphaLBD expressed in Escherichia coli BL21 cells assessed as SRC-1 co-activator association after 30 mins by HTRF assay. The settings on record: BL21, 0.5 h. The test is classed as functional. Summed up:
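Human FXRα LBD (residues 238–473) expressed as GST fusion in E. coli BL21(DE3) (IPTG 0.2 mM, 20 °C 6 h), purified on glutathione resin then Superdex 75. 10 nM GST-FXRαLBD incubated with 0.83 nM anti-GST-Eu cryptate, 100 nM biotin-SRC1 peptide and 41.75 nM SA/XL665 in 50 mM Hepes pH 7.0, 125 mM KF, 0.125% CHAPS, 0.05% dry milk, 30 min room temperature. Signal read as 1000×(668/620 nm). Primary screen at 40 μM.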

Calls of active or inactive are those of the source. The calls are words filed in the database; no cut-off is given here.

As for `C/C=C1\C(=O)C[C@H]2[C@@H]3CCC4=CC(=O)CC[C@]4(C)[C@H]3CC[C@]12C` [GUGGULSTERONE], the Activity in the test with Mus musculus [1] is on record as 53.7%; in the test on Mus musculus [2], 26.3%; with Mus musculus [5], 45.1%. In the test with BL21, the inhibition entry is “Dose-dependent effect”. In addition, in test [3], the IC50 is 89.4 µM. The inhibition entry in the test with HEK-293T [4] was “Active”.

For the compound `CCOc1ccc(/C=C2\C(=O)N(c3cc(C(F)(F)F)cc(C(F)(F)F)c3)N=C2C)cc1OC`, the Activity in [6] was under 5%. The inhibition at 40 µM in test [7] was under 5%.

As to `CC1=NN(c2ccccc2)C(=O)/C1=C\c1ccccc1`, the Activity in [6] is on record as under 5%. In addition, in [7], the inhibition at 40 µM worked out at 23.1%.

Consider `CCOc1ccc(/C=C2\C(=O)N(c3cccc([N+](=O)[O-])c3)N=C2C)cc1OC`, for which the Activity in [6] is given as 29.2%. The inhibition at 40 µM in [7] was under 5%.

On to `COc1cc(/C=C2\C(=O)N(c3cccc([N+](=O)[O-])c3)N=C2C(C)C)ccc1O`, for which the Activity in [6] is given as under 5%. In addition, in test [7], the inhibition at 40 µM was found to be 26.4%.

`CCOc1ccc(/C=C2\C(=O)N(c3ccc(Cl)c(Cl)c3)N=C2C)cc1OC`: in test [6], the Activity was under 5%. In addition, the inhibition at 40 µM in test [7] was found to be 7.3%.

Turning to `CCOc1ccc(/C=C2\C(=O)N(c3cccc(C(F)(F)F)c3)N=C2C)cc1OC`, the Activity in test [6] is on record as under 5%. Also, in [7], the inhibition at 40 µM was under 5%.

In the case of `CCOc1ccc(/C=C2\C(=O)N(c3ccccc3F)N=C2C)cc1OC`, in [6], the Activity is recorded as under 5%. Besides, the inhibition at 40 µM in test [7] was 5.5%.

Take `COc1cc(/C=C2\C(=O)N(c3cccc(C(=O)OC(C)C)c3)N=C2C)ccc1O`: the Activity in test [6] is under 5%. Further, the inhibition at 40 µM in test [7] amounted to 29.9%.

On to `CC1=NN(c2cccc([N+](=O)[O-])c2)C(=O)/C1=C\c1ccc(C)s1`, for which the Activity in test [6] was under 5%. Also, the inhibition at 40 µM in [7] is under 5%.

Take `CCOc1ccc(/C=C2\C(=O)N(c3ccc(C(F)(F)F)cc3)N=C2C)cc1OC`: in test [6], the Activity was under 5%. For the same compound, in test [7], the inhibition at 40 µM came to 9.5%.

In the case of `CC1=NN(c2ccccc2)C(=O)/C1=C\c1ccc(Br)cc1`, in the test with HEK-293T [8], the result was inactive. In addition, in test [3], the IC50 was found to be 9.93 µM. In test [6], the Activity is on record as under 5%. Moreover, in test [7], the inhibition at 40 µM was found to be 72.6%.

In the case of `CCOc1ccc(/C=C2\C(=O)N(c3cccc(C(=O)O)c3)N=C2C)cc1OC`, in test [3], the half-inhibitory concentration (IC50) stood at 69 µM. Also, the Activity in test [6] was 9%. In addition, the inhibition at 40 µM in [7] was 48.5%.

For the compound `CCOC(=O)c1cccc(N2N=C(C)/C(=C/c3ccc(OCC)c(OC)c3)C2=O)c1`, the Activity in test [6] was under 5%. Also, in test [7], the inhibition at 40 µM was determined as 9.4%.

Turning to `CC1=NN(c2cccc(C(=O)O)c2)C(=O)/C1=C\c1ccc(O)c(O)c1`, the Activity in test [6] is under 5%. For the same compound, in [7], the inhibition at 40 µM turned out to be 17.4%.

Take `CCOc1ccc(/C=C2\C(=O)N(c3ccc(C(C)C)cc3)N=C2C)cc1OC`: the Activity in [6] was under 5%. The inhibition at 40 µM in test [7] was found to be 7.7%.

Regarding `COc1cc(/C=C2\C(=O)N(c3cccc(C(=O)O)c3)N=C2C)ccc1OCc1ccccc1`, in the test with HEK-293T [8], the outcome was inactive. For the same compound, the IC50 in test [3] was determined as 33.8 µM. Also, the Activity in test [6] was under 5%. Further, the inhibition at 40 µM in [7] worked out at 57.5%.

`CC1=NN(c2cccc(C(=O)O)c2)C(=O)/C1=C\C=C\c1ccccc1`: the Activity in test [6] is given as under 5%. Also, the inhibition at 40 µM in test [7] was determined as 32.1%.

Take `CCCCCOc1ccc(/C=C2\C(=O)N(c3cccc(C(=O)O)c3)N=C2C)cc1OC`: the outcome in the test with HEK-293T [8] was inactive. Further, in test [3], the IC50 was 39.2 µM. In addition, in test [6], the Activity is under 5%. For the same compound, the inhibition at 40 µM in test [7] came out at 55.4%.

`COc1ccc(/C=C2\C(=O)N(c3cccc([N+](=O)[O-])c3)N=C2C)c2ccccc12`: in [6], the Activity is recorded as under 5%. In addition, the inhibition at 40 µM in test [7] was found to be 22.7%.

Take `CCOc1ccc(/C=C2\C(=O)N(c3c(F)c(F)c(F)c(F)c3F)N=C2C)cc1OC`: the result with HEK-293T [8] was inactive. Moreover, the IC50 in [3] is 82.2 µM. Besides, in test [6], the Activity is recorded as under 5%. Moreover, the inhibition at 40 µM in [7] was 43.6%.

On to `COc1cc(/C=C2\C(=O)N(c3cccc(C(=O)O)c3)N=C2C)ccc1OC(C)C`, for which the Activity in test [6] is recorded as under 5%. Besides, the inhibition at 40 µM in [7] is under 5%.

With `C[C@H](CCC(=O)O)[C@H]1CC[C@H]2[C@@H]3[C@H](O)C[C@@H]4C[C@H](O)CC[C@]4(C)[C@H]3CC[C@]12C` [CHENODIOL], the EC50 in test [9] came out at 12.5 µM.

Consider `CC1=NN(c2ccc([N+](=O)[O-])cc2)C(=O)/C1=C(/C)c1ccc(Cl)cc1`, for which the Activity in test [6] is on record as under 5%. Also, the inhibition at 40 µM in [7] was 16.8%.

Consider `CCOc1ccc(/C=C2\C(=O)N(c3cc(Cl)cc(Cl)c3)N=C2C)cc1OC`, for which, in [6], the Activity was under 5%. In test [7], the inhibition at 40 µM is under 5%.

As for `CCOc1ccc(/C=C2\C(=O)N(c3ccc([N+](=O)[O-])cc3)N=C2C)cc1OC`, the Activity in [6] stood at 12.7%. For the same compound, the inhibition at 40 µM in test [7] worked out at 14.8%.

In the case of `COc1cc(/C=C2\C(=O)N(c3cccc(C(=O)O)c3)N=C2C)ccc1O`, in [6], the Activity came out at 6.4%. Further, in test [7], the inhibition at 40 µM is under 5%.
